Several values for one entry are separate records, joined by “and”; a condition that tells them apart may be missing. Equal values may be shown once. Read-outs that look alike come from different tables or passages of the source.
Columns and labels:
[1] = COPD patients; intermittent short-term dosing 75 mg on days 1 and 6; cited from earlier work
[2] = tested on: serum levels of TNFα; experiment: Serum TNFα levels after in vivo intravenous LPS challenge; design: species or system human; details: data not shown
Outline: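 Healthy subjects received a single oral dose, then an intravenous LPS challenge, and serum TNFα was measured. They fasted 10 h before dosing and 4 h after. Apart from the dosing fluid, no fluid was allowed from 2 h before to 2 h after dosing.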

[3] = tested on: ex vivo LPS-induced TNFα secretion; type: in vivo, human
Outline: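 Healthy adults received randomized, double-blind, placebo-controlled oral doses: ascending single doses of 0.1–75 mg, or once daily for 14 days. Blood was challenged with LPS ex vivo and TNFα measured. An indirect response model with negative feedback on outflow and a 24-h oscillatory baseline was fitted to drug and placebo data together. Individual Bayesian PK estimates served as input. IC50 was a fraction of predose baseline. Bootstrap used 500 iterations.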

[4] = target: T1, p38α (Homo sapiens, UniProt Q16539); experiment: In-house p38α inhibition, radiometric; type: biochemical; details: read-out: IC50 on p38α (radiometric); in-house studies
T1 sequence (Q16539 whole entry): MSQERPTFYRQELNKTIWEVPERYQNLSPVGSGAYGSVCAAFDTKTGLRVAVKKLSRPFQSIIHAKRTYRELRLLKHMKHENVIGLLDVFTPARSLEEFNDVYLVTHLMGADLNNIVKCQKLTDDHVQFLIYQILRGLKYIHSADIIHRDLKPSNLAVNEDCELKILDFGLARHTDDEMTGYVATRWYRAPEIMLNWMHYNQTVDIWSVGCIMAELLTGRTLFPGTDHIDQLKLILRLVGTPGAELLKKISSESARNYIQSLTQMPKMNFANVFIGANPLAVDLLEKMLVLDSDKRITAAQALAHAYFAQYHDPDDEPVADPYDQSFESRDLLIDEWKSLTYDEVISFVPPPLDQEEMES

[5] = Tissue distribution in pigmented and albino rats; type: in vivo; details: pigmented vs albino, unpublished data
[6] = Safety and tolerability in healthy subjects; type: in vivo, human; details: data not shown
[7] = tested on: LPS-stimulated TNFα release; experiment: LPS-stimulated TNFα release in the human whole blood assay; type: cell-based
[8] = Population pharmacokinetics of oral BCT197 in healthy volunteers; type: in vivo, human
Outline: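 Healthy male and non-childbearing female volunteers aged 18–50 y (BMI 18–30 kg/m²) took ascending single doses or once-daily doses for 14 days. Oral solution was used for 0.1–3 mg and tablets for ≥5 mg. Plasma drug was fitted by nonlinear mixed-effects modelling (FOCE Lindström Bates), with lognormal between-subject variability and tablet mixed zero/first-order absorption. Bootstrap used 500 iterations.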

[9] = target: T1, p38α; experiment: In-house p38α inhibition, ELISA; type: biochemical; details: read-out: IC50 on p38α (ELISA); in-house studies
[10] = target: P-glycoprotein (Homo sapiens, UniProt P08183); experiment: Caco-2 model of intestinal uptake/efflux; type: in vitro ADME; details: unpublished data
Chain of P-glycoprotein (P08183 whole entry): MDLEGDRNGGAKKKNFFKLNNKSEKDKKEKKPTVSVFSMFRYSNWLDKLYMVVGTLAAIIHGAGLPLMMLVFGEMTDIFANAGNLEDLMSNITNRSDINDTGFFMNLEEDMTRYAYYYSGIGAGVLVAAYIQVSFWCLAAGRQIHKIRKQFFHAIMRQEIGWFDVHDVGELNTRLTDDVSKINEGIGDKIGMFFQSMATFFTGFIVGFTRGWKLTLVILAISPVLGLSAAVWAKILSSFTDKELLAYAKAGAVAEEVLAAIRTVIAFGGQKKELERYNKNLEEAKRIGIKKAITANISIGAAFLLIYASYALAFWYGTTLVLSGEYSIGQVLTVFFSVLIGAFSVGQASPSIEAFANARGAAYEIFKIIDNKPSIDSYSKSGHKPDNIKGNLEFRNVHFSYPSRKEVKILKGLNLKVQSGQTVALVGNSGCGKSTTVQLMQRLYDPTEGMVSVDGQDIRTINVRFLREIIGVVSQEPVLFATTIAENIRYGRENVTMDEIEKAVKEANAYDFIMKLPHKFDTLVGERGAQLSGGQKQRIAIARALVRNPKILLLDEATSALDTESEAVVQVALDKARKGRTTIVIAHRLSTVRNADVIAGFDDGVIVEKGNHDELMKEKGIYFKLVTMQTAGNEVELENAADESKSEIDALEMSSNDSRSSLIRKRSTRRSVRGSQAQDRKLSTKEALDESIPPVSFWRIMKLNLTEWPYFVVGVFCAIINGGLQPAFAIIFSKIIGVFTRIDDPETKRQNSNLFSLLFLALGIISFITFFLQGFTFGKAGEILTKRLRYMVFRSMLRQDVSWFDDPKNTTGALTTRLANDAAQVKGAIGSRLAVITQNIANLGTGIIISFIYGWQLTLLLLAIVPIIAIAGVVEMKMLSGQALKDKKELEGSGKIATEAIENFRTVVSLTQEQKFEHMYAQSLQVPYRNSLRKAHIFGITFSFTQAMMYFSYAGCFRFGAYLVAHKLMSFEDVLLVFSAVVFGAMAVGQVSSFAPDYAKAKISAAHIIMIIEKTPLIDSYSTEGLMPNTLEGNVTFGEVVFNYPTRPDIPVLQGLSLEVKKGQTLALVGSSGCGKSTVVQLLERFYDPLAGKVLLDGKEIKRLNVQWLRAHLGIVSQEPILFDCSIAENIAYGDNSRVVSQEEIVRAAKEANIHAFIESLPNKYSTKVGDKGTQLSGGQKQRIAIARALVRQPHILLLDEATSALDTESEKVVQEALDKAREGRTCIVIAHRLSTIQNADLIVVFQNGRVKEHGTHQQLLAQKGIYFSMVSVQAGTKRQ

[11] = Thermodynamic solubility; type: physicochemical
[12] = tested on: LPS-stimulated TNFα release; details: read-out: IC50, TNFα release in the same (human whole blood) assay; cited from earlier work
[13] = tested on: LPS-stimulated TNFα ex vivo; details: patients treated, same bioassay; cited from earlier work
[14] = population mean, final estimate

Cc1ccc(C(=O)NC2CC2)cc1-n1ncc(C(=O)c2cccc(C#N)c2)c1N [BCT197]
lung function (FEV1) [1]: marked improvement | inhibition of serum levels of TNFα following in vivo intravenous LPS challenge ([2]; single oral administration of 20 mg): 96% | inhibition of serum levels of TNFα following in vivo intravenous LPS challenge ([2]; single oral administration of 75 mg): 97% | IC50, concentration at half maximum inhibition ([3]; bootstrap median and 90% CI): 44.3 [30.6;65.5] µg/L | Imax, maximum inhibition ([3]; bootstrap median and 90% CI): 0.668 [0.6121;0.752] | Kout, first order degradation rate of drug response ([3]; bootstrap median and 90% CI): 0.353 [0.170;0.592] 1/h | Ktol, first order production rate of negative feedback ([3]; bootstrap median and 90% CI): 0.00281 [0.00173;0.00529] 1/h | Maximum inhibition from baseline (Imax), plateau in the typical individual ([3]; ex vivo LPS-induced TNFα secretion): about 66% | t1/2,ktol (rate constant governing tolerance) ([3]; human, in vivo): 252 h | Imax, maximum inhibition [3, 14]: 0.663 | Kout, first order degradation rate of drug response [3, 14]: 0.348 h⁻¹ | Ktol, first order production rate of negative feedback [3, 14]: 0.00276 h⁻¹ | IC50, concentration at half maximum inhibition ([3]; population mean, final estimate, plasma concentration, modeled as fraction of predose baseline): 44 µg/L and 44.3 µg/L | t1/2,kout (hysteresis in drug effect) ([3]; single dose): 2 h | IC50 [4]: 37 nM | tissue distribution / retention in melanin-containing tissues [5]: remained much longer detectable in the skin and eye of the pigmented but not albino animal | Tolerability, continuous dosing ([6]; continuous dosing of 10 mg): acneiform skin rashes | Tolerability, single high doses ([6]; single high doses up to 75 mg): well tolerated | IC50 ([7]; read-out: IC50 (total drug), LPS-stimulated TNFα release, human whole blood assay, total drug): 51 nM | IC50 ([7]; read-out: free IC50, LPS-stimulated TNFα release, human whole blood assay, free drug): 24 nM | Bmax, total binding capacity (tissue binding) ([8]; bootstrap median and 90% CI): 507 [308;806] µg | K1b, first order transfer rate from central compartment into shunt compartment ([8]; bootstrap median and 90% CI): 0.0105 [0.00791;0.0132] 1/h | Kt=Kint1, first-order oral absorption rate constant of tablet ([8]; bootstrap median and 90% CI): 1.13 [0.934;1.42] 1/h | Rate, zero order oral absorption rate (tablet) ([8]; bootstrap median and 90% CI): 2310 [2170;2530] µg/h | V1/F, volume of central compartment ([8]; bootstrap median and 90% CI): 71.5 [58.1;98.7] L | fc, fraction of oral dose (tablet) absorbed in a zero-order fashion ([8]; bootstrap median and 90% CI): 0.342 [0.291;0.392] | CL/F, oral drug clearance ([8]; bootstrap median and 90% CI, 500 iterations): 1.77 [1.47;2.05] L/h | rise in drug levels in reaching steady-state ([8]; once-daily regimen, on average): 3 fold | time of double peak behavior postdose ([8]; plasma concentration profile): 18 to 24 h | Bmax, total binding capacity (tissue binding) [8, 14]: 500 µg | K1b, first order transfer rate from central compartment into shunt compartment [8, 14]: 0.0106 h⁻¹ | Kt=Kint1, first-order oral absorption rate constant of tablet [8, 14]: 1.12 h⁻¹ | V1/F, volume of central compartment [8, 14]: 71.9 L | V2/F, volume of peripheral compartment [8, 14]: 25.5 L | CL/F, oral drug clearance ([8]; population mean, final estimate, healthy volunteers, oral 0.1-75 mg): 1.76 L/h | fc, fraction of oral dose (tablet) absorbed in a zero-order fashion ([8]; population mean, final estimate, modeled in logit domain and back transformed): 0.344 | Ks, first-order oral absorption rate constant of solution ([8]; population mean, fixed): 5 (fixed) 1/h | Tlag, absorption lag time ([8]; population mean, fixed): 0.232 (fixed) h | Tpump, shunt compartment emptying lag time ([8]; population mean, fixed): 18 (fixed) h | fraction (fc) of dose absorbed by the first-order process ([8]; tablets, mixed-order absorption model, on average): 66% | IC50 [9]: 12 nM | saturation of low-affinity efflux pump, most likely P-glycoprotein [10]: not saturated up to 0.1 mg/mL | pH-independent thermodynamic solubility [11]: ~0.2 mg/mL

CNC(=O)c1ccc(C)c(-n2c(C)cc(OCc3ccc(F)cc3F)c(Br)c2=O)c1 [PH‐797804]
IC50 [12]: 85 nM

Cc1c(F)cc(C(=O)NC2CC2)cc1-c1ccc(C(=O)NCC(C)(C)C)cn1 [losmapimod]
IC50 [12]: 25 nM

O=C(Nc1c(Cl)cncc1Cl)c1ccc(OC(F)F)c(OCC2CC2)c1 [rofluminast, roflumilast]
TNFα levels ex vivo [13]: significant suppression
